The source made the active and inactive calls. The rule behind the calls is not given here.
How the values were obtained:
[1] = target: T1, Opioid receptor (Rattus norvegicus) (UniProt P33533+P34975+P33535); assay: Inhibition of morphine analgesia in modified rat tail flick test.; format: functional
In short: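 Narcotic antagonist activity measured by modified rat tail-flick against an ED80 dose of morphine. Free bases dissolved by dropwise 1 N HCl, then diluted. At least five rats per dose and at least three doses per drug; AD50 determined.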

Mus musculus [2] = assay: Inhibition of acetic acid induced mouse writhing assay following s.c. administration; Inactive at 30 uMol/kg.; format: functional, organism-based; details: 30 uM
Mus musculus [3] = assay: Inhibition of acetic acid induced mouse writhing assay following s.c. administration.; format: functional; details: sc
Mus musculus [4] = assay: Inhibition of acetic acid induced mouse writhing assay following s.c. administration; Inactive.; format: functional, organism-based
[5] = target: T1, Opioid receptor (Rattus norvegicus); assay: Inhibition of morphine analgesia in modified rat tail flick test; Inactive at 25 uMol/kg.; format: functional; details: 25 uM
Mus musculus [6] = assay: Inhibition of acetic acid induced mouse writhing assay following s.c. administration; Inactive at 50 uMol/kg.; format: functional, organism-based; details: 50 uM

T1 sequence (P33533 whole entry, looked up): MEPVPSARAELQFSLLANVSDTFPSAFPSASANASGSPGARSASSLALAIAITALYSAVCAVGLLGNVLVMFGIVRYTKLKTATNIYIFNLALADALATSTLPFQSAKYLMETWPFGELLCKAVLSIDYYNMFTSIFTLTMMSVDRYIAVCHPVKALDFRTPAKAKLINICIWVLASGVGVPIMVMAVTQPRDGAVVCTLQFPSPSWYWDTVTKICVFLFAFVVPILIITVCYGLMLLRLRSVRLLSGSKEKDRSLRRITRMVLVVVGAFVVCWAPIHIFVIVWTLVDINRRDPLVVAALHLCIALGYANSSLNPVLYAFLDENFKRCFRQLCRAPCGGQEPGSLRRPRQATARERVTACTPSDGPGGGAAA
T1 sequence (P33535 whole entry, looked up): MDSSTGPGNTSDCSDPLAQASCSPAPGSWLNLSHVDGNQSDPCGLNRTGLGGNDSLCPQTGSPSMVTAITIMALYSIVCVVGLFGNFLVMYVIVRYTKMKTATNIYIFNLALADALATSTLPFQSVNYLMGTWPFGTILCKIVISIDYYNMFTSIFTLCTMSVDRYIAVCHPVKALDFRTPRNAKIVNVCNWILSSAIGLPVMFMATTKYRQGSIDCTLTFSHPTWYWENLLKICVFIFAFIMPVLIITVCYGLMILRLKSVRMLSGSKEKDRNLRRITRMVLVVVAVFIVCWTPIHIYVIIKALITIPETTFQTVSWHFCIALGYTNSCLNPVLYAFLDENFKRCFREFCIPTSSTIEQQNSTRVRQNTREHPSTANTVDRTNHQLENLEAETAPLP
T1 sequence (P34975 whole entry, looked up): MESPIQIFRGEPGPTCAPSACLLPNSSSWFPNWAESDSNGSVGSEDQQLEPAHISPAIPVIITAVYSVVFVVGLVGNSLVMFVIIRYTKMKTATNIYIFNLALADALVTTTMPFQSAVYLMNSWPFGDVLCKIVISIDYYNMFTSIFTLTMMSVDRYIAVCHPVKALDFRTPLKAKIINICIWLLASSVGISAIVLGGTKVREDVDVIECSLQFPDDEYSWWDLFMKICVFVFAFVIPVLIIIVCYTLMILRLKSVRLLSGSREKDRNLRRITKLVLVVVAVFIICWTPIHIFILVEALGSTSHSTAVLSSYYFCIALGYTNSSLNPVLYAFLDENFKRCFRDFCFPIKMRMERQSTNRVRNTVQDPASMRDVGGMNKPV

## C=C1C[C@H](CC)C2C3Cc4ccc(O)cc4C2(CCN3CC2CC2)C1 (stereo partly specified)
[1]
  ED50: 2.8 µmol/kg
Mus musculus [2]
  ED50: inactive

## C[C@H]1CC(=O)CC23CCN(CC4CC4)C(Cc4ccc(O)cc42)C13 (stereo partly specified)
[1]
  ED50: 1.8 µmol/kg
Mus musculus [3]
  ED50: 10.2 µmol/kg

## C=C1C[C@H](C)C2C3Cc4ccc(OC)cc4C2(CCN3CC2CCC2)C1 (stereo partly specified)
[1]
  ED50: 14.1 µmol/kg
Mus musculus [3]
  ED50: 16.5 µmol/kg

## C=CCN1CC[C@]23c4c5ccc(O)c4O[C@H]2[C@@H](O)C=C[C@H]3[C@H]1C5 [NALORPHINE]
[1]
  ED50: 2.5 µmol/kg
Mus musculus [3]
  ED50: 3.5 µmol/kg

## C=C1C[C@H](C)C2C3Cc4ccc(OC)cc4C2(CCN3CC2CC2)C1 (stereo partly specified)
[1]
  ED50: 11.3 µmol/kg
Mus musculus [3]
  ED50: 9.5 µmol/kg

## C[C@H]1CC(=O)CC23CCN(CC4CCC4)C(Cc4ccc(O)cc42)C13 (stereo partly specified)
[1]
  ED50: 2.8 µmol/kg
Mus musculus [3]
  ED50: 0.29 µmol/kg

## O=C1CC[C@@]2(O)[C@H]3Cc4ccc(O)c5c4[C@@]2(CCN3CC2CC2)[C@H]1O5 [NALTREXONE]
Mus musculus [3]
  ED50: > 28 µmol/kg

## C[C@H]1[C@H]2Cc3ccc(O)cc3[C@]1(C)CCN2CC1CC1
[1]
  ED50: 0.81 µmol/kg

## COc1ccc2c(c1)[C@]13CCN(CC4CC4)[C@H](C2)[C@@H]1[C@@H](C)CC(=O)C3
[1]
  ED50: 4.3 µmol/kg

## Oc1ccc2c(c1)[C@@]13CCCC[C@@]1(O)[C@@H](C2)N(CC1CCC1)CC3
[1]
  ED50: 2 µmol/kg

## C=C1CCC2C3Cc4ccc(OC)cc4C2(CCN3CC2CCC2)C1 (stereo unspecified)
[1]
  ED50: > 20 µmol/kg
Mus musculus [3]
  ED50: 3.2 µmol/kg

## C=CCN1CC[C@]23c4c5ccc(O)c4O[C@H]2C(=O)CC[C@@]3(O)[C@H]1C5
Mus musculus [4]
  ED50: inactive

## COc1ccc2c(c1)C13CCN(CC4CCC4)C(C2)C1[C@@H](C)CC(=O)C3 (stereo partly specified)
[1]
  ED50: 16.4 µmol/kg
Mus musculus [3]
  ED50: 1.38 µmol/kg

## CC[C@H]1CC(=O)CC23CCN(CC4CCC4)C(Cc4ccc(O)cc42)C13 (stereo partly specified)
[1]
  ED50: 0.82 µmol/kg
Mus musculus [3]
  ED50: 0.54 µmol/kg

## C=C1CCC2C3Cc4ccc(O)cc4C2(CCN3CC2CCC2)C1 (stereo unspecified)
[1]
  ED50: > 24 µmol/kg
Mus musculus [3]
  ED50: 0.22 µmol/kg

## C=C1CCC2C3Cc4ccc(O)cc4C2(CCN3CC2CC2)C1 (stereo unspecified)
[1]
  ED50: 0.37 µmol/kg
Mus musculus [3]
  ED50: 1.2 µmol/kg

## O=C1CCC2C3Cc4ccc(O)cc4C2(CCN3CC2CC2)C1 (stereo unspecified)
[1]
  ED50: 7.4 µmol/kg
Mus musculus [3]
  ED50: 3.3 µmol/kg

## C=C1C[C@H](C)C2C3Cc4ccc(O)cc4C2(CCN3CC2CC2)C1 (stereo partly specified)
[1]
  ED50: 0.89 µmol/kg
Mus musculus [3]
  ED50: 5.3 µmol/kg

## O=C1CCC2C3Cc4ccc(O)cc4C2(CCN3CC2CCC2)C1 (stereo unspecified)
[5]
  ED50: inactive

## C=C1C[C@H](C)C2C3Cc4ccc(O)cc4C2(CCN3CC2CCC2)C1 (stereo partly specified)
[1]
  ED50: 2.5 µmol/kg
Mus musculus [3]
  ED50: 0.53 µmol/kg

## C=C1C[C@H](CC)C2C3Cc4ccc(O)cc4C2(CCN3CC2CCC2)C1 (stereo partly specified)
[1]
  ED50: 21.2 µmol/kg
Mus musculus [3]
  ED50: > 28 µmol/kg

## COc1ccc2c(c1)C13CCN(CC4CCC4)C(C2)C1CCC(=O)C3 (stereo unspecified)
[5]
  ED50: inactive

## CC(C)=CCN1CC[C@]2(C)c3cc(O)ccc3C[C@H]1[C@H]2C [(+)-PENTAZOCINE]
[1]
  ED50: 36.4 µmol/kg
Mus musculus [3]
  ED50: 12.9 µmol/kg

## CC[C@H]1CC(=O)CC23CCN(CC4CC4)C(Cc4ccc(O)cc42)C13 (stereo partly specified)
[1]
  ED50: 4.7 µmol/kg
Mus musculus [6]
  ED50: inactive

— ChEMBL document CHEMBL1121900, “Analgesic narcotic antagonists. 9. 6-Methylene-8 beta-alkyl-N-(cycloalkylmethyl)-3-hydroxy- or -methoxymorphinans” (1981)
